Source: ChEMBL document CHEMBL1125360 (J Med Chem, 1992)
Where a SMILES comes first, the peptide text is derived from it. [ ]: non-standard residue; d: D form. The star is where a group is joined. Tyr(Nα,Nα-allyl2) = C=CCN(CC=C)[C@@H](Cc1ccc(O)cc1)C(=O)*; Aib = CC(C)(N)C(=O)O

Tests used:
Cavia porcellus [1] = organism: Cavia porcellus; experiment: The compound was tested for opioid agonist activity against guinea pig ileal longitudinal muscle (GPI); type: functional, Muscle tissue
Outline: (§1)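 Electrically stimulated guinea pig ileal longitudinal muscle and mouse vas deferens. For full agonists, 4-6 concentrations gave concentration-response curves compared with standard agonists in the same preparation. IC50 is the concentration giving a half-maximal response, with 95% confidence limits.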

Cavia porcellus [2] = organism: Cavia porcellus; experiment: The compound was evaluated for antagonistic activity by incubating with the smooth muscle preparation (GPI) for 15 min prior to testing with Ethylketazocine (EK); type: functional, Muscle tissue
Outline: (§2)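 Electrically stimulated guinea pig ileal longitudinal muscle or mouse vas deferens. Test ligand incubated 15 min before standard agonist challenge (morphine, ethylketazocine or DADLE). Ligand at 100 nM, or at 10, 20 or 30 nM when it had agonist activity, kept at or below its ED20.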

Cavia porcellus [3] = organism: Cavia porcellus; experiment: The compound was evaluated for antagonistic activity by incubating with the smooth muscle preparation (GPI) for 15 min prior to testing with morphine; type: functional, Muscle tissue; outline: as §2
Mus musculus [4] = organism: Mus musculus; experiment: The compound was evaluated for antagonistic activity by incubating with the smooth muscle preparation (MVD) for 15 min prior to testing with DADLE; type: functional, Muscle tissue; outline: as §2
Mus musculus [5] = organism: Mus musculus; experiment: The compound was evaluated for antagonistic activity by incubating with the smooth muscle preparation (MVD) for 15 min prior to testing with morphine; type: functional, Muscle tissue; outline: as §2
Mus musculus [6] = organism: Mus musculus; experiment: The compound was tested for opioid agonist activity against mouse vas deferens (MVD); type: functional; outline: as §1
Mus musculus [7] = organism: Mus musculus; experiment: The compound was evaluated for antinociceptive potency using abdominal stretch assay in mice.; type: functional, Abdomen
Outline: (§3)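 Mouse antinociception by abdominal stretch or tail flick assay. Test compound given icv. ED50 in nmol/mouse with 95% confidence limits.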

Cavia porcellus [8] = organism: Cavia porcellus; experiment: Antagonistic activity against EK in guinea pig ileal longitudinal muscle (GPI); type: functional, Muscle tissue; outline: as §2
Cavia porcellus [9] = organism: Cavia porcellus; experiment: Antagonistic activity against morphine in guinea pig ileal longitudinal muscle (GPI); type: functional, Muscle tissue; outline: as §2
Mus musculus [10] = organism: Mus musculus; experiment: Antagonistic activity against DADLE in smooth muscle preparation (MVD); type: functional, Muscle tissue; outline: as §2
Mus musculus [11] = organism: Mus musculus; experiment: Antagonistic activity against morphine in smooth muscle preparation (MVD); type: functional, Muscle tissue; outline: as §2
[12] = biological target: Kappa-type opioid receptor (Cavia porcellus, UniProt P41144); experiment: The compound was evaluated for binding affinity against the opioid receptor kappa in guinea pig brain membranes using [3H]- U-69,593; type: cell membranes, Membrane
Outline: (§4)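 Competition binding on guinea pig brain membranes. δ sites labelled with [3H]DPDPE, μ with [3H]DAMGO, κ with [3H]U69593. A footnote also describes κ labelling with [3H]ethylketazocine in the presence of 1 µM DAMGO.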

[13] = tested on: Delta-type opioid receptor; experiment: Selectivity for kappa to delta opioid receptors was determined; details: Cavia porcellus
Mu-type opioid receptor [14] = biological target: T1, Mu-type opioid receptor (Cavia porcellus, UniProt P97266); experiment: The compound was evaluated for binding affinity against opioid receptor mu in guinea pig brain membranes using [3H]- DAMGO as ligand; type: cell membranes, Membrane; outline: as §4
[15] = biological target: Mu-type opioid receptor (Cavia porcellus) (UniProt P97266); experiment: Selectivity for mu to delta opioid receptors was determined
Cavia porcellus [16] = organism: Cavia porcellus; experiment: Opiod agonistic activity against delta enriched smooth muscle preparation; type: functional; details: Muscle tissue
Mus musculus [17] = organism: Mus musculus; experiment: The compound was evaluated for antinociceptive potency using tail flick assay in mice; type: functional; outline: as §3
Mus musculus [18] = organism: Mus musculus; experiment: Effect of the opioid antagonist (beta-funaltrexamine, mu) on the antinociceptive potency using abdominal stretch assay in mice.; type: functional, Abdomen
Outline: (§5)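 Mice pretreated sc with β-FNA 20 µmol/kg 24 h before, norBNI 12 µmol/kg 2 h before, or NTI 44 µmol/kg 0.5 h before. Test compound then given icv in the abdominal stretch or tail flick assay. ED50 ratio is pretreated ED50 divided by control ED50, with 95% confidence limits.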

Mus musculus [19] = organism: Mus musculus; experiment: Effect of the opioid antagonist (naltrindole, delta) on the antinociceptive potency using abdominal stretch assay in mice; type: functional, Abdomen; outline: as §5
Mus musculus [20] = organism: Mus musculus; experiment: Effect of the opioid antagonist (naltrindole, delta) on the antinociceptive potency using tail flick assay; type: functional; outline: as §5
Mus musculus [21] = organism: Mus musculus; experiment: Effect of the opioid antagonist (norbinaltorphimine, kappa) on the antinociceptive potency using abdominal stretch assay in mice.; type: functional, Abdomen; outline: as §5
Mus musculus [22] = organism: Mus musculus; experiment: The compound was tested for antagonizing the antinociceptive potency of DPDPE using abdominal assay in mice.(values in the parenthesis indicate 95% confidence limits); type: functional, Abdomen
Mus musculus [23] = organism: Mus musculus; experiment: The compound was tested for antagonizing the antinociceptive potency of DSLET using abdominal assay in mice.(values in the parenthesis indicate 95% confidence limits); type: functional, Abdomen
Mus musculus [24] = organism: Mus musculus; experiment: The compound was tested for antagonizing the antinociceptive potency of U-50,488H using abdominal assay in mice.(values in the parenthesis indicate 95% confidence limits); type: functional, Abdomen
Mus musculus [25] = organism: Mus musculus; experiment: The compound was tested for antagonizing the antinociceptive potency of morphine using abdominal assay in mice.(values in the parenthesis indicate 95% confidence limits); type: functional, Abdomen
Mu-type opioid receptor [26] = biological target: T1, Mu-type opioid receptor; experiment: The compound was evaluated for binding affinity against Opioid receptor mu 1 in guinea pig brain membranes; type: cell membranes, Membrane; outline: as §4
Mus musculus [27] = organism: Mus musculus; experiment: The compound was evaluated for antinociceptive potency using abdominal stretch assay in mice; type: functional, Abdomen; parameters: unit not given here; outline: as §3
Opioid receptor = Opioid receptor (Mus musculus, UniProt P42866+P32300+P33534); experiment: Compound was tested for agonistic activity against the opioid receptor in electrically stimulated mouse vas deference; type: functional; outline: as §1
[28] = The compound was evaluated for binding affinity against Opioid receptor delta 1 in guinea pig brain membrane using [3H]- DPDPE as ligand
Cavia porcellus [29] = organism: Cavia porcellus; experiment: Opiod agonistic activity against delta enriched smooth muscle preparation.; type: functional; details: Muscle tissue
Mus musculus [30] = organism: Mus musculus; experiment: Effect of the opioid antagonist (beta-funaltrexamine, mu) on the antinociceptive potency using tail flick assay in mice.(values in the parenthesis indicate 95% confidence limits); type: functional
Outline: (§6)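 Mice, tail flick assay. Antagonist given sc beforehand: beta-FNA 20 µmol/kg 24 h before, or norBNI 12 µmol/kg 2 h before. Test compound then given icv. ED50 ratio = ED50 of test compound in pretreated mice divided by control ED50, with 95% confidence limits.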

Mus musculus [31] = organism: Mus musculus; experiment: Effect of the opioid antagonist (norbinaltorphimine, kappa) on the antinociceptive potency using tail flick assay in mice; type: functional; outline: as §6
Mus musculus [32] = organism: Mus musculus; experiment: The compound was tested for antagonizing the antinociceptive potency of DPDPE using abdominal assay in mice.; type: functional, Abdomen
Outline: (§7)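 Mice, abdominal stretch assay. Agonist peak times after icv dosing: DSLET 10 min, DPDPE 20 min, U50488H 15 min, morphine 30 min. Read-out is the agonist ED50 ratio with 95% confidence limits.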

Mus musculus [33] = organism: Mus musculus; experiment: The compound was tested for antagonizing the antinociceptive potency of DSLET using abdominal assay in mice.; type: functional, Abdomen; outline: as §7
Mus musculus [34] = organism: Mus musculus; experiment: The compound was tested for antagonizing the antinociceptive potency of U-50,488H using abdominal assay in mice; type: functional, Abdomen; outline: as §7
Mus musculus [35] = organism: Mus musculus; experiment: The compound was tested for antagonizing the antinociceptive potency of morphine using abdominal assay in mice; type: functional, Abdomen; outline: as §7

T1 sequence (P97266 whole entry): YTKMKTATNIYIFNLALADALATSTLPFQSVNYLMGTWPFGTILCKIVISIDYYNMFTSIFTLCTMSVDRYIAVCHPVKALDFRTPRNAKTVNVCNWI
Sequence of Mu-type opioid receptor (Cavia porcellus) (P97266 whole entry): as above
Sequence of Kappa-type opioid receptor (P41144 whole entry): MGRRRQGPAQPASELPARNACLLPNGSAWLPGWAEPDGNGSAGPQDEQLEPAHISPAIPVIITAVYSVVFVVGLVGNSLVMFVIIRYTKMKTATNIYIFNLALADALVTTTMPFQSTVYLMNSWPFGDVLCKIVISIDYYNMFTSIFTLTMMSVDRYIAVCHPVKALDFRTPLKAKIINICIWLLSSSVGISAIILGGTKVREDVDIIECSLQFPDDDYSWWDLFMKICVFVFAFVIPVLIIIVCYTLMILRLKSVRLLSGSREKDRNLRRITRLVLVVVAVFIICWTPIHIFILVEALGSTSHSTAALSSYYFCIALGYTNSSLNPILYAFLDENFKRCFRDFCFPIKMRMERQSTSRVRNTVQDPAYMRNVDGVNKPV

Row | SMILES | Max response (Cavia porcellus [1]) [%] | Max response (Mus musculus [6]) [%] | IC50 ratio (Cavia porcellus [8]) | IC50 ratio (Cavia porcellus [9]) | IC50 ratio (Mus musculus [10]) | IC50 ratio (Mus musculus [11]) | Ki [12] [nM] | Ratio [13] | Ki (Mu-type opioid receptor [14]) [nM] | Ratio [15] | ED50 (Mus musculus [17]) [nmol/mouse] | ED50 (Mus musculus [27]) | IC50 (Opioid receptor) [nM] | further results
1 | CN1CC[C@]23c4c5ccc(O)c4O[C@H]2c2oc4ccccc4c2C[C@@]3(O)[C@H]1C5 | 23 | 41 |  |  |  |  |  |  |  |  |  |  |  | IC50 ratio (Cavia porcellus [2]): 0.8; IC50 ratio (Cavia porcellus [3]): 0.5; IC50 ratio (Mus musculus [4]): 10.2; IC50 ratio (Mus musculus [5]): 0.8
2 | Oc1ccc2c3c1O[C@H]1c4[nH]c5ccccc5c4C[C@@]4(O)[C@@H](C2)N(CC2CC2)CC[C@]314 [NALTRINDOLE] |  |  |  |  |  |  |  |  |  |  |  |  |  | ED50 (Mus musculus [7]): 0.04 nM
3 | CN1CC[C@]23c4c5ccc(O)c4O[C@H]2c2[nH]c4ccccc4c2C[C@H]3[C@H]1C5 | 9 | 34 | 0.5 | 1 | 4.2 | 0.9 |  |  |  |  |  |  |  | 
4 | Oc1ccc2c3c1O[C@H]1c4[nH]c5ccccc5c4C[C@H]4[C@@H](C2)N(C/C=C/c2ccccc2)CC[C@]314 | 2 | 19 |  |  |  |  | > 1000 | > 9 | > 1000 | > 9 |  |  |  | IC50 ratio (Cavia porcellus [2]): 0.9; IC50 ratio (Cavia porcellus [3]): 0.8; IC50 ratio (Mus musculus [4]): 0.8; IC50 ratio (Mus musculus [5]): 1.1
5 | Oc1ccc2c3c1O[C@H]1c4[nH]c5ccccc5c4C[C@@]4(O)C(C2)NCC[C@]314 | 41 |  | 0.8 | 0.7 | 0.9 | 0.7 | > 1000 | > 357 |  | 224 | 10.9 | 1.1 | 124 | IC50 (Cavia porcellus [16]): 121 nM; ED50 ratio (Mus musculus [18]): 0.9; ED50 ratio (Mus musculus [19]): 1.2; ED50 ratio (Mus musculus [20]): 1.6; ED50 ratio (Mus musculus [21]): 1.6; ED50 ratio (Mus musculus [22]): 2.5; ED50 ratio (Mus musculus [23]): 5.4; ED50 ratio (Mus musculus [24]): 0.7; ED50 ratio (Mus musculus [25]): 1.1; Ki (Mu-type opioid receptor [26]): > 1000 nM
6 | CN1CC[C@]23c4c5ccc(O)c4O[C@H]2c2c(c4ccccc4n2C)C[C@@]3(O)[C@H]1C5 | 9 | 23 | 0.5 | 0.7 | 1.2 | 1 |  |  |  |  |  | 0.01 |  | 
7 | CN1CC[C@]23c4c5ccc(O)c4O[C@H]2c2[nH]c4ccccc4c2C[C@@]3(O)[C@H]1C5 [OXYMORPHINDOLE] | 12 | 65 | 0.9 | 0.9 | 1.3 | 0.9 |  | 6380 |  | 669 |  |  |  | ED50 (Mus musculus [7]): 0.019 nM; Ki [28]: 0.7 nM
8 | Oc1ccc2c3c1O[C@H]1c4[nH]c5ccccc5c4C[C@@]4(O)[C@@H](C2)N(CCc2ccccc2)CC[C@]314 | 15 |  | 0.8 | 0.8 | 0.6 | 0.9 | > 1000 |  | > 1000 |  | 2.2 | 0.4 | 171 | IC50 (Cavia porcellus [29]): 76 nM; ED50 ratio (Mus musculus [18]): 1.3; ED50 ratio (Mus musculus [30]): 5.8; ED50 ratio (Mus musculus [19]): 4; ED50 ratio (Mus musculus [20]): 3.2; ED50 ratio (Mus musculus [21]): 5.5; ED50 ratio (Mus musculus [31]): 21.6; ED50 ratio (Mus musculus [32]): 1.4; ED50 ratio (Mus musculus [33]): 2.8; ED50 ratio (Mus musculus [34]): 0.6; ED50 ratio (Mus musculus [35]): 0.4
9 | C=CCN(CC=C)[C@@H](Cc1ccc(O)cc1)C(=O)NC(C)(C)C(=O)NC(C)(C)C(=O)N[C@@H](Cc1ccccc1)C(=O)N[C@@H](CC(C)C)C(=O)O ({Tyr(Nα,Nα-allyl2)}-[Aib][Aib]FL-OH) |  |  |  |  |  |  |  | > 29 |  | > 29 |  |  |  | Ki [28]: 35 nM
10 | CSCC[C@H](NC(=O)[C@H](Cc1ccc(O)cc1)NC(=O)CNC(=O)CNC(=O)[C@H](Cc1ccccc1)NC(=O)[C@H](CC(C)C)NC(=O)[C@H](N)CO)C(=O)N[C@H](C(=O)O)[C@@H](C)O |  |  |  |  |  |  |  |  |  |  | 0.45 | 0.0032 |  | 
11 | Oc1ccc2c3c1O[C@H]1c4[nH]c5ccccc5c4C[C@H]4C(C2)NCC[C@]314 | 20 |  | 1.3 | 0.6 | 0.8 | 1 | 5.3 | 176 | 375 | 71 |  |  | 85 | 
12 | Oc1ccc2c3c1O[C@H]1c4[nH]c5ccccc5c4C[C@H]4[C@@H](C2)N(CCc2ccccc2)CC[C@]314 | 1900 |  | 0.9 | 0.8 | 0.6 | 0.9 | 2620 | 120 | 173 | 8 | 6.3 |  | 179 | IC50 (Cavia porcellus [16]): 174 nM
